According to publication PMC10099142 (ACS Omega, 2023):
Where two headings read alike, the source gives them in different places.

Tests used:
Format in all cases: cell-based
[1] = system: human lung adenocarcinoma (A549); test: MTT assay, antiproliferative activity, A549
In short: (§1)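 A549 cells are grown in DMEM and MDA-MB-231 cells in MEM, both with FBS and antibiotics, at 37 °C in humidified 5% CO2, then trypsinized. Cells are seeded at 5 × 10^3 per well and grown to confluency. They are exposed to a range of test compound concentrations for 24 h or 72 h, with 5-fluorouracil as reference. Medium is removed, MTT is added for 3 h, and formazan is dissolved in DMSO. A570 is read and percentage cell death is calculated.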

[2] = system: human breast adenocarcinoma (MDA-MB-231); test: MTT assay, antiproliferative activity, MDA-MB-231
In short: as §1

[3] = system: 3T3-L1, a fibroblast cell line; test: Screening of toxicity in normal cell line; conditions: Mus musculus, 3T3-L1, 72 h, read-out: IC50 3T3-L1 72 h
In short: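 3T3-L1 fibroblasts are kept in DMEM with 5% FBS and antibiotics at 37 °C in humidified 5% CO2. They are seeded at 5 × 10^3 per well and grown to confluency, then treated with a range of test compound concentrations. MTT is added for 3 h after removing the medium, and formazan is dissolved in DMSO. A570 is read and percentage cell death is calculated.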

- IC50 ([1]; A549, 24 h, read-out: IC50 A549 24 h): 747 ± 0.13 µM
- IC50 ([1]; A549, 72 h, read-out: IC50 A549 72 h): 17 ± 0.41 µM
- IC50 ([2]; MDA-MB-231, 24 h, read-out: IC50 MDA-MB-231 24 h): 885 ± 0.76 µM
- IC50 ([2]; MDA-MB-231, 72 h, read-out: IC50 MDA-MB-231 72 h): 29.01 ± 0.01 µM
SMILES: O=c1[nH]cc(F)c(=O)[nH]1 [5-fluorouracil]
- IC50 [3]: 41.4 ± 1.05 µM
